According to ChEMBL document CHEMBL3232764, “Influence of the adamantyl moiety on the activity of biphenylacrylohydroxamic acid-based HDAC inhibitors” (Eur J Med Chem, 2014):
Blank lines part the entries; values can stand above or below the molecule they belong to. Calls of active or inactive are those of the source. No cut-off for these calls is given here.

Legend:
[1] = tested on: IGROV-1; assay: Induction of apoptosis in human IGROV1 cells at IC80 after 72 hrs by TUNEL and flow cytometry analysis (reference value: 4%); format: functional
[2] = target: T1, Protein deacetylase HDAC6 (Homo sapiens) (UniProt Q9UBN7); assay: Inhibition of HDAC6 in human IGROV1 cells assessed as increase in tubulin acetylation at IC80 after 4 to 24 hrs by Western blot analysis; format: cell-based; details: IGROV-1
T1 sequence (whole entry): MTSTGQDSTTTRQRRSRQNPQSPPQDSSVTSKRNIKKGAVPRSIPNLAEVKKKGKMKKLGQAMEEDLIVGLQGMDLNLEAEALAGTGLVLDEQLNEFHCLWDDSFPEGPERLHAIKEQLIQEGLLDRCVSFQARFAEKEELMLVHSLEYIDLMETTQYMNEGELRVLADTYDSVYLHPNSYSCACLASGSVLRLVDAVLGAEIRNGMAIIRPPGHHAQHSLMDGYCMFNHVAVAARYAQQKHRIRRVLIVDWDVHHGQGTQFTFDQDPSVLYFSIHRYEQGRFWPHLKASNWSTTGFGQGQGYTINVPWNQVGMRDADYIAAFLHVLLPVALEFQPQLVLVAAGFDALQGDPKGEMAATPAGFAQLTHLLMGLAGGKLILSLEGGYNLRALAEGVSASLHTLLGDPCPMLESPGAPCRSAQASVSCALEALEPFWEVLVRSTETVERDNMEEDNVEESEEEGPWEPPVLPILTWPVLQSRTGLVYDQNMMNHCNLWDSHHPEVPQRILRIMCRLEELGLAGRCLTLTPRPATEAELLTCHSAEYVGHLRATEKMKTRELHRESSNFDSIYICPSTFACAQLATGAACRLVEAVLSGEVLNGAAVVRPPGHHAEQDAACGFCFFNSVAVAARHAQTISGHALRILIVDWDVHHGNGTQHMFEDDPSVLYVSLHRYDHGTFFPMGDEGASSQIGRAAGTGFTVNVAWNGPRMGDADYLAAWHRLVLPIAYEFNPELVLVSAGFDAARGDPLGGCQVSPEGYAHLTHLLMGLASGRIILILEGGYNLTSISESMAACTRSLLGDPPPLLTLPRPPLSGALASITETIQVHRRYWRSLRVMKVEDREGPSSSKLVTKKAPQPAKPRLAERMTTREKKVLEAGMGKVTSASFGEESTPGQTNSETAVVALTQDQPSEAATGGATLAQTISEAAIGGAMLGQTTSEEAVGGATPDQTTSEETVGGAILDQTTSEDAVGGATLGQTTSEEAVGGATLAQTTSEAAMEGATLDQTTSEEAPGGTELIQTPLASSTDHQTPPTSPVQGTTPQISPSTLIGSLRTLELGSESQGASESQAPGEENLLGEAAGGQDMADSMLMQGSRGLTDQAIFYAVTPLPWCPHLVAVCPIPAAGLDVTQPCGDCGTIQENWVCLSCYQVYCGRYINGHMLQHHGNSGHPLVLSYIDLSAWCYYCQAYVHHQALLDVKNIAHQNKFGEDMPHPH
In short: (§1)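 Cells treated with various concentrations of HDAC inhibitors, collected, lysed and analysed by Western blotting.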

[3] = tested on: IGROV-1; assay: Induction of DNA damage in human IGROV1 cells assessed as p53 phosphorylation at Ser15 at 1 to 2 uM after 4 to 48 hrs by Western blot analysis; format: functional, cell-based; in short: as §1
[4] = tested on: Mus musculus; assay: Toxicity in athymic nude Swiss mouse xenografted with human HCT116 cells at 50 mg/kg, po administered once-daily for 5 days a week for 5 weeks starting 3 days post tumor implantation; format: organism-based, HCT-116; design: dose 50 mg/kg, route oral; details: in vivo
In short: (§2)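 Female athymic Swiss nude mice given 10⁷ exponentially growing HCT116 cells s.c. in the right flank; tumor lines maintained by serial s.c. fragment passage. Dosing began 3 days after implantation: 50 mg/kg orally, once daily 4–5 days/week for 5 weeks (24 doses total). Compound dissolved in DMSO, diluted in PBS with 5% Cremophor to 10% DMSO final.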

[5] = tested on: IGROV-1; assay: Cell cycle arrest in human IGROV1 cells assessed as accumulation at S phase at IC80 after 24 hrs by propidium iodide staining-based flow cytometry (reference value: 36.81%); format: functional
In short: (§3)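 Cell-cycle distribution in IGROV-1 cells read by flow cytometry of propidium iodide–stained cells.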

[6] = Antiproliferative activity against p53 defective cis-platinum-resistant human IGROV1/Pt1 cells assessed as growth inhibition after 72 hrs; format: functional, cell-based; details: IGROV-1/Pt1, 72 h
In short: (§4)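 Log-phase cells seeded in duplicate in 6-well plates; drug added 24 h after seeding. Cells harvested 72 h after drug exposure and counted with a cell counter. IC50 = drug concentration giving 50% reduction in cell number versus untreated control.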

[7] = target: T2, Histone deacetylase 11 (Homo sapiens, UniProt Q96DB2); assay: Inhibition of human HDAC11 using fluorogenic tetrapeptide RHKKAc as substrate
T2 sequence (Q96DB2 whole entry): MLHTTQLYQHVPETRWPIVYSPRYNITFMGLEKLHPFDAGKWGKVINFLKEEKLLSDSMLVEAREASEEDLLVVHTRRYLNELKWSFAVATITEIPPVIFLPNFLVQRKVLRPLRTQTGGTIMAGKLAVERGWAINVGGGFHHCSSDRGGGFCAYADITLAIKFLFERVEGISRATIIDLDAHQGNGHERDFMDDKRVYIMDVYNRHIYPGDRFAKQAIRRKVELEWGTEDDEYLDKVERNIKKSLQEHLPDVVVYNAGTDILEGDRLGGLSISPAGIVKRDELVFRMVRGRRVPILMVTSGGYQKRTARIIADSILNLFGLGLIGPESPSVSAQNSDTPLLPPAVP

[8] = Cell cycle arrest in human IGROV1 cells assessed as accumulation at G2/M phase at IC80 after 24 hrs by propidium iodide staining-based flow cytometry (reference value: 13.21%); format: functional; details: IGROV-1; in short: as §3
[9] = target: Histone deacetylase 2 (Homo sapiens, UniProt Q92769); format: cell-based, HeLa
[10] = cells; format: functional, cell-based; details: Homo sapiens, NCI-H460, 72 h
[11] = tested on: IGROV-1; assay: Cell cycle arrest in human IGROV1 cells assessed as accumulation at G1 phase at IC80 after 24 hrs by propidium iodide staining-based flow cytometry (reference value: 49.98%); format: functional; in short: as §3
[12] = tested on: HCT-116; assay: Antiproliferative activity against human HCT116 cells assessed as growth inhibition after 72 hrs; format: functional, cell-based; details: HCT-116, 72 h; in short: as §4
[13] = tested on: IGROV-1; assay: Antiproliferative activity against human IGROV1 cells assessed as growth inhibition after 72 hrs; format: functional, cell-based; details: IGROV-1, 72 h; in short: as §4
[14] = tested on: HCT-116; assay: Anticancer activity against human HCT116 cells xenografted in athymic nude Swiss mouse assessed as tumor growth inhibition at 50 mg/kg, po administered once-daily for 5 days a week for 5 weeks starting 3 days post tumor implantation; format: functional; details: read-out: TGI; in short: as §2
[15] = target: Histone deacetylase 4 (Homo sapiens, UniProt P56524); assay: Inhibition of human HDAC4 using fluorogenic tetrapeptide RHKKAc as substrate
[16] = target: Histone deacetylase 1 (Homo sapiens, UniProt Q13547); assay: Inhibition of human HDAC1 using fluorogenic tetrapeptide RHKKAc as substrate
[17] = target: T3, Polyamine deacetylase HDAC10 (Homo sapiens, UniProt Q969S8); assay: Inhibition of human HDAC10 using fluorogenic tetrapeptide RHKKAc as substrate
T3 sequence (Q969S8 whole entry): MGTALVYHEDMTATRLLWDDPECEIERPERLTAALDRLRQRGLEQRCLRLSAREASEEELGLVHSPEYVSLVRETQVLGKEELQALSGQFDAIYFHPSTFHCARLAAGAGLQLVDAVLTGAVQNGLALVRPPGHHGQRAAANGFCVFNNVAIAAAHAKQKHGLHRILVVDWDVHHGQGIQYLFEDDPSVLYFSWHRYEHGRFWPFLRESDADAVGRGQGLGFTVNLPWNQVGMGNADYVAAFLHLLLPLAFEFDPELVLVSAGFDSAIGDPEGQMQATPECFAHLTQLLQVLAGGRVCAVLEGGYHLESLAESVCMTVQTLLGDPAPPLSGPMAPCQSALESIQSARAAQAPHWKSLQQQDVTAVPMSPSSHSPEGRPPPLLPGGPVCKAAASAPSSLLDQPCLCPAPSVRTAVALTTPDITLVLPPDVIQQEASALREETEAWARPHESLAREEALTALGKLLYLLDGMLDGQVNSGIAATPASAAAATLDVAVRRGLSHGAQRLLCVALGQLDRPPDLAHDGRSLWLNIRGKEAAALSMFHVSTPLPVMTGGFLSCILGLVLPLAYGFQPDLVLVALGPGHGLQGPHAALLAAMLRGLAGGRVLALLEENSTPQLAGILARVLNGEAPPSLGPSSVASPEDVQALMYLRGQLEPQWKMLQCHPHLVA

[18] = target: Histone deacetylase 3 (Homo sapiens, UniProt O15379)
[19] = target: T4, Histone deacetylase 8 (Homo sapiens, UniProt Q9BY41); assay: Inhibition of human HDAC8 using fluorogenic tetrapeptide RHKKAc as substrate
T4 sequence (Q9BY41 whole entry): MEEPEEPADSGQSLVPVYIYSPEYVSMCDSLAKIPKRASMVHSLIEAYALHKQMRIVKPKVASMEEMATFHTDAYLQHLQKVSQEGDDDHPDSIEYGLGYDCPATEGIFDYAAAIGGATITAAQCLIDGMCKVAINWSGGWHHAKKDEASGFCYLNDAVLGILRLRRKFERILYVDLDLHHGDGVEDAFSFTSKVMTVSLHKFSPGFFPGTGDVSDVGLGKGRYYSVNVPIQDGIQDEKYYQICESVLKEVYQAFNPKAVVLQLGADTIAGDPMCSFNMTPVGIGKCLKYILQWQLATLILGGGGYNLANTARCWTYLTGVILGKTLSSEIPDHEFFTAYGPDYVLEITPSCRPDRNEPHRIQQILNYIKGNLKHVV

[20] = target: Histone deacetylase 9 (Homo sapiens, UniProt Q9UKV0); assay: Inhibition of human HDAC9 using fluorogenic tetrapeptide RHKKAc as substrate
[21] = target: Histone deacetylase 5 (Homo sapiens, UniProt Q9UQL6); assay: Inhibition of human HDAC5 using fluorogenic tetrapeptide RHKKAc as substrate
[22] = target: T5, Protein deacetylase HDAC6 (Homo sapiens, UniProt Q9UBN7); assay: Inhibition of human HDAC6 using fluorogenic tetrapeptide RHKKAc as substrate
T5 sequence (Q9UBN7 whole entry): T1 sequence (whole entry)

Sequence of Histone deacetylase 2 (Q92769 whole entry): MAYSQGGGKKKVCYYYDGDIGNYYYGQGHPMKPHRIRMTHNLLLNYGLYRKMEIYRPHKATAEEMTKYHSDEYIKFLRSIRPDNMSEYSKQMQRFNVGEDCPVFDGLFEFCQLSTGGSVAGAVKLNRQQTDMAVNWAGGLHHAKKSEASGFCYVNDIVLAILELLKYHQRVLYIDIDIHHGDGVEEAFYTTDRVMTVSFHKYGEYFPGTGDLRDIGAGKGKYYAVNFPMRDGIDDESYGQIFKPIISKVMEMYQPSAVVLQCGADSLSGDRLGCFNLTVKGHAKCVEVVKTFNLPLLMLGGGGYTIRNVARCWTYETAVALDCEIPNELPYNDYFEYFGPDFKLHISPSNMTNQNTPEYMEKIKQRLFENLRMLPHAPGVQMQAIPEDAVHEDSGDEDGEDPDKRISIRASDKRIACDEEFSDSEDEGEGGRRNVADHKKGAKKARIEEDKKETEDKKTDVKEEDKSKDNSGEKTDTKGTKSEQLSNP
Sequence of Histone deacetylase 4 (P56524 whole entry): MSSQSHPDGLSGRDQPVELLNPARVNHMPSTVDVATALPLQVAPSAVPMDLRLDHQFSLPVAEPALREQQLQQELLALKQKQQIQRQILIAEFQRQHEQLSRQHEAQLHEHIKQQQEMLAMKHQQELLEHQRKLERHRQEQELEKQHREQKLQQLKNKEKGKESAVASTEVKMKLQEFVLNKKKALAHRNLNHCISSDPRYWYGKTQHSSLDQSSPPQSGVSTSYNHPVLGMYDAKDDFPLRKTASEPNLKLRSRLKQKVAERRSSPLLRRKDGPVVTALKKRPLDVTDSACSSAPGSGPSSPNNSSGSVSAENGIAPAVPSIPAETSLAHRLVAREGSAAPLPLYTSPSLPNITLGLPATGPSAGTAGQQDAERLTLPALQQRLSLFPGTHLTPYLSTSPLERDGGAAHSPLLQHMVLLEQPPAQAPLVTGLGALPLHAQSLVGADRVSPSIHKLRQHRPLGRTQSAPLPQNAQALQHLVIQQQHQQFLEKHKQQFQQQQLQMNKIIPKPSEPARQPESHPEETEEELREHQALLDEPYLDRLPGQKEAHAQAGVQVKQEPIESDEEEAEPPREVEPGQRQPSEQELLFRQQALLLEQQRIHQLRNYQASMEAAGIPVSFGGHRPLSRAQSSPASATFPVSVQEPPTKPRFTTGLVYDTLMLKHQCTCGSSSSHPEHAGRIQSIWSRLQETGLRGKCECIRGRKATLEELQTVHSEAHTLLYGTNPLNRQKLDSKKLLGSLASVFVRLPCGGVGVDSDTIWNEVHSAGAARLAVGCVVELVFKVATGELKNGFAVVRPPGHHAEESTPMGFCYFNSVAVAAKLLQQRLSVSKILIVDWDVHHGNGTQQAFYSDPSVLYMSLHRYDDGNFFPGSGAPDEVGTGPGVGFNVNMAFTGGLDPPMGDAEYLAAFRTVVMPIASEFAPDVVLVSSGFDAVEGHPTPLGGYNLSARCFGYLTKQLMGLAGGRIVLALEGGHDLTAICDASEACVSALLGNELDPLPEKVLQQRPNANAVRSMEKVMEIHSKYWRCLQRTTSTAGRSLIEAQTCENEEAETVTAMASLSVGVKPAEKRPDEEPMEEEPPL
Sequence of Histone deacetylase 3 (O15379 whole entry): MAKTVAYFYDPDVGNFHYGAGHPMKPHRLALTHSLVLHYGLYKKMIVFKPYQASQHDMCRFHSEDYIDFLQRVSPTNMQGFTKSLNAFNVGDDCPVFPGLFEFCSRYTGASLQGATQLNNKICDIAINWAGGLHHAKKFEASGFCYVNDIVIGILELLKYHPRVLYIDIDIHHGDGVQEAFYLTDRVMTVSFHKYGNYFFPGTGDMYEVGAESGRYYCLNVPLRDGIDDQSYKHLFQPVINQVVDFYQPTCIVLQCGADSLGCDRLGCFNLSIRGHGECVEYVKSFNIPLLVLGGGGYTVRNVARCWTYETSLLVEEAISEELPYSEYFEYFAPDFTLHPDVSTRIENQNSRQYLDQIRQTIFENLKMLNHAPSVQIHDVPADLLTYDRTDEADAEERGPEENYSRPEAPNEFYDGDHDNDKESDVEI
Sequence of Histone deacetylase 5 (Q9UQL6 whole entry): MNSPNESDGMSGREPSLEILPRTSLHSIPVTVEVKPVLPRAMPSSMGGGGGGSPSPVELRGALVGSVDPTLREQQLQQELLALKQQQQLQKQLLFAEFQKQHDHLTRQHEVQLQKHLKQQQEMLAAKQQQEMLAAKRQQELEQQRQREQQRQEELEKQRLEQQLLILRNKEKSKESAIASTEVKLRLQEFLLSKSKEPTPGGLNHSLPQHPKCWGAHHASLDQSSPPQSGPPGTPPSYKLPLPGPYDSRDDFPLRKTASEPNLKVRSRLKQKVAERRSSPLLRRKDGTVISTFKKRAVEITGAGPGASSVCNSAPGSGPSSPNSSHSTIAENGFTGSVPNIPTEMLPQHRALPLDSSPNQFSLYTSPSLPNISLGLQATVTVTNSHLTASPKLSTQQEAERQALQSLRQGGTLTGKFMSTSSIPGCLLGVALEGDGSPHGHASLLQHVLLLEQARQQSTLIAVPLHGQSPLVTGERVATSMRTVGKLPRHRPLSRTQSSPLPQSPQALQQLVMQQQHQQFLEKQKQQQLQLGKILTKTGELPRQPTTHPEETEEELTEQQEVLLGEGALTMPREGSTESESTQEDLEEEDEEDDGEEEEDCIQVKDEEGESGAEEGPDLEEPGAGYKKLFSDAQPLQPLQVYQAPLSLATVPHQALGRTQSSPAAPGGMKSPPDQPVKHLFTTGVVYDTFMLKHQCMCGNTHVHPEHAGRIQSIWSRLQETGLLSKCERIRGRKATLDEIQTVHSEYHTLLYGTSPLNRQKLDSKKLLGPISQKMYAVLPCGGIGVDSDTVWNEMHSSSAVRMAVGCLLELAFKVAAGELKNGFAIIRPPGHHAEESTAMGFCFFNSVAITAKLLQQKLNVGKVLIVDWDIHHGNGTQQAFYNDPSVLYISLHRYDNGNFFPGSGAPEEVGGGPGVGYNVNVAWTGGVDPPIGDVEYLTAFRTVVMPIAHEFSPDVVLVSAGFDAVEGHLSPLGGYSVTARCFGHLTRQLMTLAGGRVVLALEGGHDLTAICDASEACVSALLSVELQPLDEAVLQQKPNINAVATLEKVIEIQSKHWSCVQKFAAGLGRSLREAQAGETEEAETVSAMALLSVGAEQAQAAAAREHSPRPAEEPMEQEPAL
Sequence of Histone deacetylase 1 (Q13547 whole entry): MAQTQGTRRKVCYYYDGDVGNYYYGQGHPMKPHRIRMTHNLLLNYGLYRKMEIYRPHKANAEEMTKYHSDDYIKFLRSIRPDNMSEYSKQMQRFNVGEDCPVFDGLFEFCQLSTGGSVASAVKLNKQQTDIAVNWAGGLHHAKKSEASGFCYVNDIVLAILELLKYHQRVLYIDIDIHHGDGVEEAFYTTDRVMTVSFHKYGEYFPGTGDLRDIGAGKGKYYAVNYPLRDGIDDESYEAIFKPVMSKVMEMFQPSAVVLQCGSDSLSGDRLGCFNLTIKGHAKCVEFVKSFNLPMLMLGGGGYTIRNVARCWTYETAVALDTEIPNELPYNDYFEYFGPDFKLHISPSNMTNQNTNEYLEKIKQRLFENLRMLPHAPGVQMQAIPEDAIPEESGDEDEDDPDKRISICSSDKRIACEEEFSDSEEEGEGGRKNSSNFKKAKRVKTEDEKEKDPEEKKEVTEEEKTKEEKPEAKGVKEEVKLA
Sequence of Histone deacetylase 9 (Q9UKV0 whole entry): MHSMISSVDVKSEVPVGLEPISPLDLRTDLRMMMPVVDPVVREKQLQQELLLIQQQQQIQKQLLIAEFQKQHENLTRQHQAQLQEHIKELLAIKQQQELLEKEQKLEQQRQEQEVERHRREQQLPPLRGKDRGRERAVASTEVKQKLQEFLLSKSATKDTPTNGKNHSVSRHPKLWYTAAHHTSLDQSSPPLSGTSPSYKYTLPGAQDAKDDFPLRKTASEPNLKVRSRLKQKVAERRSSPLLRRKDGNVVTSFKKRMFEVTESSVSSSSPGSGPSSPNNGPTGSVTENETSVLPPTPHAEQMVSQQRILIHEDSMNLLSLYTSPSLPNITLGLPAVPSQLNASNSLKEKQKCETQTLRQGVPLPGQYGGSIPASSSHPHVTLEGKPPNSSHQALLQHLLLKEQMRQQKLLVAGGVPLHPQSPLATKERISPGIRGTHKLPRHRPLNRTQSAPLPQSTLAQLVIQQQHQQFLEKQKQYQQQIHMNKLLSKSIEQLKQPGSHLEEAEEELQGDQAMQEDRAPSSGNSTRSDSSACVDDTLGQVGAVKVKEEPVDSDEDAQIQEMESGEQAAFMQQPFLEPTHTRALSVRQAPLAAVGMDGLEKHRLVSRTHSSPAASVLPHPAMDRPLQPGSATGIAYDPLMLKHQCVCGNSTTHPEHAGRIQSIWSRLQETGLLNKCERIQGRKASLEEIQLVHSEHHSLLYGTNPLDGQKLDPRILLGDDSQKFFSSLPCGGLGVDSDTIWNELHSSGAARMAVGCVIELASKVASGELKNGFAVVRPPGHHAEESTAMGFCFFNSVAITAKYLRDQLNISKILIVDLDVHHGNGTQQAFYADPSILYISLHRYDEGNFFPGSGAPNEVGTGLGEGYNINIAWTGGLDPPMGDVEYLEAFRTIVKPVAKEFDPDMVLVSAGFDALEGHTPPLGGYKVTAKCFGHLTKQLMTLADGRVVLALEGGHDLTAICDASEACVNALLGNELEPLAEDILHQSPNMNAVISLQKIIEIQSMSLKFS

Activity [2]: inactive | IC50 [7]: 77 µM | IC50 [9]: 2300 nM | IC50 [10]: 1420 nM | IC50 [12]: 1300 nM
SMILES: COc1ccc(-c2ccc(/C=C/C(=O)NO)cc2)cc1C12CC3CC(CC(C3)C1)C2
Activity [3]: Active | Activity [4]: Non-toxic | Activity [5]: 18.14% | IC50 [6]: 1800 nM | Activity [8]: 3.39% | Activity [11]: 78.46% | IC50 [13]: 960 nM | Activity [1]: 42% | inhibition in vivo at 50 mg/kg [14]: 60%

IC50 [10]: 5400 nM | IC50 [12]: 5400 nM
SMILES: O=C(/C=C/c1ccc(-c2ccc(O)c(C34CC5CC(CC(C5)C3)C4)c2)c(Cl)c1)NO
IC50 [6]: 1600 nM | IC50 [13]: 1340 nM

IC50 [15]: 61.4 µM | IC50 [16]: > 100 µM | IC50 [7]: 57.2 µM | IC50 [9]: 2640 nM | IC50 [10]: 830 nM | IC50 [17]: > 100 µM | IC50 [18]: 55.6 µM | IC50 [19]: 6960 nM | IC50 [12]: 580 nM | IC50 [20]: 41.4 µM | IC50 [21]: 78.4 µM | IC50 [22]: 2800 nM
SMILES: O=C(/C=C/c1ccc(-c2ccc(O)c(C34CC5CC(CC(C5)C3)C4)c2)cc1)NO
IC50 [6]: 1300 nM | IC50 [13]: 1100 nM

IC50 [10]: 1000 nM | IC50 [12]: 2550 nM
SMILES: O=C(/C=C/c1ccc(-c2cc3c(c(C45CC6CC(CC(C6)C4)C5)c2)OCCO3)cc1)NO
IC50 [6]: 800 nM | IC50 [13]: 1200 nM

Further lines, the molecule ahead of its results:

SMILES: O=C(CCCCCCC(=O)Nc1ccccc1)NO [VORINOSTAT]
Activity [1]: 37%

SMILES: COc1ccc(-c2ccc(/C=C/C(=O)NO)cc2)cc1
IC50 [15]: 99.4 µM | Activity [5]: 55.84% | IC50 [16]: 8.55 µM | IC50 [7]: 73 µM | Activity [8]: 2.11% | IC50 [17]: 91 µM | IC50 [18]: 84.5 µM | Activity [11]: 42.05% | IC50 [19]: 69.8 nM | IC50 [20]: 39.3 µM | IC50 [21]: 29.6 µM | IC50 [22]: 36.8 nM | Activity [1]: 90%

SMILES: O=C(NO)c1ccc2cc(-c3ccc(O)c(C45CC6CC(CC(C6)C4)C5)c3)ccc2c1
IC50 [6]: 1100 nM | IC50 [10]: 1000 nM | IC50 [12]: 700 nM | IC50 [13]: 650 nM

SMILES: O=C(/C=C/c1ccc(-c2cccc(C34CC5CC(CC(C5)C3)C4)c2)cc1)NO
IC50 [6]: 5700 nM | IC50 [9]: > 10000 nM | IC50 [10]: > 10000 nM | IC50 [12]: 10300 nM | IC50 [13]: 1230 nM

SMILES: COc1ccc(-c2ccc3cc(C(=O)NO)ccc3c2)cc1C12CC3CC(CC(C3)C1)C2
IC50 [6]: 4160 nM | IC50 [10]: 1300 nM | IC50 [12]: 1400 nM | IC50 [13]: 1500 nM

SMILES: O=C(/C=C/c1ccc(-c2ccc(O)cc2)cc1)NO
IC50 [15]: 17.1 µM | IC50 [16]: 5.51 µM | IC50 [7]: 5.01 µM | IC50 [17]: 11 µM | IC50 [18]: 4.57 µM | IC50 [19]: 162 nM | IC50 [20]: 8.92 µM | IC50 [21]: 11.2 µM | IC50 [22]: 41.8 nM

SMILES: O=C(/C=C/c1ccc(-c2ccccc2)cc1)NO
IC50 [6]: 4300 nM
